From ChEMBL document CHEMBL1153564 (Antimicrob Agents Chemother, 2008) come the findings set out here.

Series [1] has as its system Nakaseomyces glabratus. Put plainly: Antifungal activity against Candida glabrata 5376 infected in neutropenic ICR/Swiss mouse candidiasis model assessed as dose required for 1-log10 reduction in […] per kidney administered intraperitoneally every 24 hrs up to 4 days measured per 96 hrs. Format: functional. An outline of the steps:
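Neutropenic ICR/Swiss mice infected i.v. with the strain; therapy began 2 h later. Total doses of 1.25–320 mg/kg/96 h were given i.p. as 1, 2, 4 or 6 doses (q96h, q48h, q24h, q16h), three mice per regimen. Kidney CFU were counted after 4 days. Effect is the change from untreated controls at the end of therapy.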

A further series relates to Candida tropicalis. The series is described as follows: Antifungal activity against Candida tropicalis 98-234 infected in neutropenic ICR/Swiss mouse candidiasis model assessed as dose required to maintain […] of 3.81 +/- 0.33 log10CFU per kidney administered intraperitoneally every 24 hrs up to 4 days measured per 24 hrs. The series is classed as functional.

Series [2] deals with Nakaseomyces glabratus. Put plainly: Antifungal activity against Candida glabrata 570 infected in neutropenic ICR/Swiss mouse candidiasis model assessed as dose required to maintain […] of 1.83 +/- 0.54 log10CFU per kidney administered intraperitoneally every 24 hrs up to 4 days measured per 24 hrs. The series is classed as functional.
Series [3] concerns Nakaseomyces glabratus. Put plainly: Antifungal activity against Candida glabrata 5376 infected in neutropenic ICR/Swiss mouse candidiasis model assessed as prolongation of fungal growth suppression at 1.25 mg/kg, ip administered 2 hrs postinfection as single dose by time-kill assay. Format: functional. To be noted: route intraperitoneal. The gist of the method:
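Single ip dose of 1.25, 5 or 20 mg/kg given 2 h after iv infection of neutropenic mice. Groups of 3 treated and 3 control mice sampled at 1–24 h intervals over 96 h. Kidney homogenates plated on SDA, 24 h at 35°C. PAFE = time for treated burden to rise 1 log10 CFU/kidney after serum level fell below MIC, minus the same time in controls.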

The subject of series [4] is Candida albicans. The series is described as follows: Antifungal activity against Candida albicans K-1 infected in neutropenic ICR/Swiss mouse candidiasis model assessed as […] burden per kidney administered intraperitoneally every 16 hrs up to 4 days measured per 96 hrs. The series is classed as functional. To be noted: K-1, Kidney, ip. An outline of the steps:
(§1)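 Neutropenic mice were infected iv with C. albicans K-1 2 h before therapy. Total doses of 1.25, 5, 20, 80 and 320 mg/kg/96 h were split into 1, 2, 4 or 6 ip doses (q96h, q48h, q24h, q16h), three mice per regimen. Effect is the log10 CFU/kidney relative to untreated controls at 96 h. Static and 1-log doses were taken from a Hill model fit.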

The subject of series [5] is Candida albicans. Put plainly: Antifungal activity against Candida albicans K-1 infected in neutropenic ICR/Swiss mouse candidiasis model assessed as […] burden per kidney administered intraperitoneally every 48 hrs up to 4 days measured per 96 hrs. Format: functional. To be noted: K-1, Kidney, ip. An outline of the steps:
as §1

The test system of series [6] is Candida albicans. The series is described as follows: Antifungal activity against Candida albicans 98-210 infected in neutropenic ICR/Swiss mouse candidiasis model assessed as dose required for 1-log10 reduction in […] per kidney administered intraperitoneally every 24 hrs up to 4 days measured per 24 hrs. Format: functional. An outline of the steps: (§2)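 Neutropenic mice (cyclophosphamide sc on days −4, −1 and +2) were infected iv 2 h before therapy. Five total doses from 0.078 to 20 mg/kg/24 h were given ip q24h for 4 days, three mice per regimen. Kidney CFU were measured at the end of therapy. Static and 1-log-kill doses were derived from a Hill sigmoid dose-effect fit.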

Series [7] deals with Candida albicans. Put plainly: Antifungal activity against Candida albicans 580 infected in neutropenic ICR/Swiss mouse candidiasis model assessed as dose required for 1-log10 reduction in […] per kidney administered intraperitoneally every 24 hrs up to 4 days measured per 24 hrs. Format: functional. The gist of the method:
as §2

Series [8] relates to Nakaseomyces glabratus. Put plainly: Antifungal activity against Candida glabrata 5376 infected in neutropenic ICR/Swiss mouse candidiasis model assessed as dose required for 1-log10 reduction in […] per kidney administered intraperitoneally every 24 hrs up to 4 days measured per 24 hrs. The series is classed as functional. The gist of the method: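 Neutropenic mouse disseminated candidiasis, with i.p. therapy starting 2 h after i.v. infection. Five total doses of 0.078–20 mg/kg/24 h were given q24h for 4 days, three mice per dose. Kidney CFU were counted at the end and compared with untreated controls. The dose giving a 1 log10 CFU/kidney reduction was derived from the sigmoid Hill dose–effect model.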

Series [9] deals with Candida albicans. The series is described as follows: Antifungal activity against Candida albicans K-1 assessed as partial growth inhibition after 24 hrs by CLSI end point method. Format: functional. As to conditions: K-1, 24 h. The gist of the method: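 CLSI M27-A2 broth dilution. Two end points read against the drug-free control well: partial inhibition (CLSI end point) and complete inhibition. Run in duplicate on four separate occasions; value is the mean. Drug stock in DMSO, diluted in 0.9% NaCl.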

Series [10] concerns Nakaseomyces glabratus. Put plainly: Antifungal activity against Candida glabrata 5592 infected in neutropenic ICR/Swiss mouse candidiasis model assessed as fungal count per kidney administered 2 hrs postinfection measured up to 48 hrs. Format: functional. An outline of the steps: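 Female ICR/Swiss mice (23–27 g) made neutropenic with cyclophosphamide s.c. (150 mg/kg day −4, 100 mg/kg day −1, 100 mg/kg day +2). Infected by tail vein with 0.1 ml inoculum (~6.1 log10 CFU/ml). Kidneys of untreated mice were homogenised and plated on SDA for 24 h at 35°C. Growth over 48 h is given as log10 CFU/kidney.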

Series [11] has as its system Nakaseomyces glabratus. Put plainly: Antifungal activity against Candida glabrata 5376 assessed as complete growth inhibition after 24 hrs by CLSI end point method. To be noted: Nakaseomyces glabratus, 5376, 24 h. Format: functional. An outline of the steps:
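Two end points were read against the drug-free control well: partial growth inhibition (the CLSI end point) and complete inhibition. Run in duplicate on four separate occasions; the value is the mean. Drug stock was made in DMSO and diluted in 0.9% NaCl.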

Another series relates to Mus musculus. The series is described as follows: Cmax in serum of neutropenic ICR/Swiss mouse candidiasis model at 5 mg/kg, ip up to 4 hrs by reverse-phase high-pressure liquid chromatography. The series is classed as ADME, organism-based. On the set-up: dose 5 mg/kg, route intraperitoneal. To be noted: in vivo. An outline of the steps:
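Infected neutropenic ICR/Swiss mice given single ip doses (5, 20 or 80 mg/kg; 0.2 ml); serum from three isoflurane-anaesthetised mice at 1, 4, 8, 12, 24 and 48 h, stored at −80°C, assayed by reverse-phase HPLC with fluorescence detection, loratadine internal standard, linear 10–50,000 ng/ml. Noncompartmental analysis; half-life by nonlinear least squares.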

Series [12] deals with Candida albicans. Put plainly: Antifungal activity against Candida albicans K-1 infected in neutropenic ICR/Swiss mouse candidiasis model assessed as reduction of […] in kidney at 1.25 mg/kg, ip administered 2 hrs postinfection as single dose measured after 96 hrs post dosing by time-kill assay. On the set-up: dose 1.25 mg/kg. The series is classed as functional, organism-based. The gist of the method:
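Neutropenic mice given a single ip dose (1.25, 5 or 20 mg/kg) 2 h after tail-vein infection. Kidneys from 3 mice per time point collected nine times over 96 h. Homogenates serially diluted 1:10 and plated on SDA, 24 h at 35°C. Detection limit 100 CFU/ml.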

The test system of series [13] is Nakaseomyces glabratus. The series is described as follows: Antifungal activity against Candida glabrata 5376 infected in neutropenic ICR/Swiss mouse candidiasis model assessed as reduction of […] in kidney at 20 mg/kg, ip administered 2 hrs postinfection as single dose measured after 96 hrs post dosing by time-kill assay. The series is classed as functional, organism-based. On the set-up: dose 20 mg/kg. An outline of the steps:
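Neutropenic mice were infected i.v. and 2 h later given a single i.p. dose (1.25, 5 or 20 mg/kg). Groups of three treated and three control mice were killed at intervals over 96 h, and kidney CFU were counted on SDA (limit 100 CFU/ml). The post-antifungal effect is t − c: the time for a 1 log10 CFU/kidney increase once serum levels fall below the MIC in treated mice, minus the same time in controls.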

Structures are written as SMILES. In brackets after ≈: the same amount, converted by molar mass. Activity calls are given as the source filed them. The calls are words filed in the database; no cut-off is given here. Starred links: 1 amine or outer side, 2 acyl side, 3 side chain; linkers in the order of their positions; H or OH if unused. Positions of bridges follow the written chain, without caps; N, C: chain ends. Non-standard residues stand in square brackets, D forms with d. Residues, ends and D or L forms follow the SMILES beside them. *: point of attachment. pTerphenylCO(4''-OnC5H11) = CCCCCOc1ccc(-c2ccc(-c3ccc(C(=O)*)cc3)cc2)cc1; Orn(4R-OH,5R-OH) = O=C([C@H](C[C@@H](O)[C@@H](O)N[*:3])N[*:1])[*:2]; hTyr(3S-OH,4S-OH) = N[C@H](C(=O)O)[C@H](O)[C@@H](O)c1ccc(O)cc1; Pro(3S-OH,4S-Me) = C[C@H]1CN[C@H](C(=O)O)[C@H]1O; Hyp = O=C(O)[C@@H]1C[C@@H](O)CN1

On to `CCCCCOc1ccc(-c2ccc(-c3ccc(C(=O)N[C@H]4C[C@@H](O)[C@@H](O)NC(=O)[C@@H]5[C@@H](O)[C@@H](C)CN5C(=O)[C@H]([C@@H](C)O)NC(=O)[C@H]([C@H](O)[C@@H](O)c5ccc(O)cc5)NC(=O)[C@@H]5C[C@@H](O)CN5C(=O)[C@H]([C@@H](C)O)NC4=O)cc3)cc2)cc1` [ANIDULAFUNGIN] ({pTerphenylCO(4''-OnC5H11)}-[Orn(4R-OH,5R-OH)]T[Hyp][hTyr(3S-OH,4S-OH)]T[Pro(3S-OH,4S-Me)]; lactam 1-C), for which the Activity in the series with Nakaseomyces glabratus [1] amounted to 30.8 mg/kg; with Candida tropicalis, 3.81 mg/kg; with Nakaseomyces glabratus [2] it was 1.97 mg/kg; with Nakaseomyces glabratus [3], 19 h; in the series on Candida albicans [6], 13 mg/kg; in the series with Candida albicans [7], 2.31 mg/kg. Moreover, the Activity in the series with Nakaseomyces glabratus [8] worked out at 7.5 mg/kg. In addition, the values for the ED50 in the series with Candida albicans [4] and with Candida albicans [5] were 8.74 mg/kg and 3.14 mg/kg, respectively. In addition, the MIC (commonly the lowest concentration found to suppress growth) in the series on Candida albicans [9] came out at 0.015 µg/mL (≈ 0.0132 µM); in the series on Nakaseomyces glabratus [11], 0.06 µg/mL (≈ 0.0526 µM). In addition, the log10cfu in the series with Nakaseomyces glabratus [10] is recorded as 2.1. Besides, the maximum concentration (Cmax) – broadly, the highest concentration seen after dosing – in the series on Mus musculus stood at 4300 ng/mL. The result with Candida albicans [12] and with Nakaseomyces glabratus [13] was Active.
